Activity calls are given as the source filed them. The calls are words filed in the database; no cut-off is given here.
Columns and labels:
[1] = Selectivity ratio of EC50 for human G361 cells under dark condition measured after 24 hrs by MTT assay to EC50 for human G361 cells pretreated for 4 hrs followed by light irradiation of 10 J/cm2 at 414 nm measured after 20 hrs by MTT assay; format: functional
Outline: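 Ratio of dark EC50 to EC50 after 414 nm irradiation (10 J/cm²). MTT read-out; compound exposure 4 h before irradiation. Each dark value is paired with the matching post-irradiation incubation (20 h or 68 h).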

G-361 [2] = assay: Cytotoxicity against human G361 cells under dark condition measured after 24 hrs by MTT assay; format: functional, cell-based; settings: G-361, 24 h
Outline: (§1)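 Cells grown in phenol red-free DMEM with 10 % FBS, penicillin/streptomycin, 37 °C, 5 % CO₂. Compound added 24 h after plating and incubated 4 h. Irradiated cells received 414 nm LED light at 20 mW/cm², 10 J/cm², then were incubated 20 h or 68 h more. Dark plates were run in parallel without irradiation. MTT was added for 4 h, formazan dissolved in 10 % SDS, absorbance read at 570 nm. EC50 ± SD.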

ARN-8 cell [3] = assay: Upregulation of Mcl-1 level in human ARN-8 cells-derived from human A375 cells upto 4 uM pretreated for 4 hrs followed by light irradiation of 10 J/cm2 at 414 nm measured after 20 hrs by Western blot analysis; format: functional, cell-based; settings: time 24.0 hrs
Outline: (§2)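 Compound exposure 4 h, then 414 nm irradiation, then 20 h further incubation. Lysates made in RIPA buffer, separated by SDS-PAGE and blotted to nitrocellulose. Primary antibodies in TBS with 4 % BSA and 0.1 % Tween 20, incubated overnight. Peroxidase secondary antibody with chemiluminescent detection. GAPDH served as loading control.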

G-361 [4] = assay: (§3) Induction of ROS production in human G361 cells assessed as increase in hydroxyl radical production upto 4 uM pretreated for 4 hrs followed by replacement of medium containing probe without compound for 30 mins and subsequent light irradiation of 5 to 10 J/cm2 measured immediately by DHR-123 probe based analysis; format: functional, cell-based
Outline: (§4)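 Compound exposure 4 h, then medium replaced with PBS containing 5 µM DHR123 probe for 30 min. Probe removed, cells in PBS irradiated at 5 or 10 J/cm², dark samples in parallel. Fluorescence read immediately at 490/525 nm.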

ARN-8 cell [5] = assay: as §3, with “ARN-8 cells-derived from human A375” for “G361”, “singlet oxygen level” for “hydroxyl radical production”; format: functional; outline: as §4
ARN-8 cell [6] = assay: Downregulation of p53 level in human ARN-8 cells-derived from human A375 cells transfected with p53-responsive beta-galactosidase at higher concentration pretreated for 4 hrs followed by light irradiation of 10 J/cm2 at 414 nm measured after 20 hrs by fluorescence based assay; format: functional; settings: time 24.0 hrs
Outline: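 ARN8 cells stably carrying the p53-responsive pRGΔfoslacZ reporter. Increasing compound concentrations for 4 h, then 414 nm irradiation at 2.5, 5, 7.5 or 10 J/cm², then 20 h further incubation. Cells lysed in 0.3 % Triton X-100. After 10 min, 4-methylumbelliferyl β-D-galactopyranoside added at a final 80 µM for 1 h. Fluorescence read at […].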

G-361 [7] = assay: Induction of ROS production in human G361 cells upto 4 uM treated for 4 hrs under dark condition by CM-H2DCFA probe based analysis; format: functional, cell-based
Outline: (§5)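 Cells loaded next day with 5 µM CM-H₂DCFDA for 30 min, then placed in prewarmed PBS with 5 mM glucose. Compound exposure 4 h, followed by 414 nm irradiation at 5 or 10 J/cm²; dark samples run in parallel. Fluorescence read immediately at 492/530 nm. NAC (5 mM) pretreatment for 10 min gave negative controls. RFU normalised to untreated dark control.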

[8] = Cytotoxicity against ARN-8 cells-derived from human A375 cells pretreated for 4 hrs followed by light irradiation of 10 J/cm2 at 414 nm measured after 68 hrs by MTT assay; format: functional, cell-based; settings: ARN-8 cell, light or radiation study; outline: as §1
G-361 [9] = assay: Induction of apoptosis in human G361 cells assessed as decrease in Mcl-1 level upto 4 uM pretreated for 4 hrs followed by light irradiation of 10 J/cm2 at 414 nm measured after 20 hrs by Western blot analysis; format: functional, cell-based; settings: time 24.0 hrs; outline: as §2
ARN-8 cell [10] = assay: Induction of DNA damage in human ARN-8 cells-derived from human A375 cells assessed as increase in H2AX phosphorylation at Ser139 at 0.5 to 1 uM pretreated for 4 hrs followed by light irradiation of upto 10 J/cm2 at 414 nm measured after 20 hrs by Western blot analysis; format: functional, cell-based; settings: dose 0.5-1 µM, time 24.0 hrs; outline: as §2
G-361 [11] = assay: Induction of apoptosis in human G361 cells assessed as increase in cleaved pro-caspase-9 level upto 4 uM pretreated for 4 hrs followed by light irradiation of 10 J/cm2 at 414 nm measured after 20 hrs by Western blot analysis; format: functional, cell-based; settings: time 24.0 hrs; outline: as §2
G-361 [12] = assay: Induction of apoptosis in human G361 cells assessed as decrease in Bcl-2 level upto 4 uM pretreated for 4 hrs followed by light irradiation of 10 J/cm2 at 414 nm measured after 20 hrs by Western blot analysis; format: functional, cell-based; settings: time 24.0 hrs; outline: as §2
G-361 [13] = assay: Cytotoxicity against human G361 cells under dark condition measured after 72 hrs by MTT assay; format: functional, cell-based; settings: G-361, 72 h; outline: as §1
G-361 [14] = assay: Induction of ROS production in human G361 cells upto 4 uM pretreated for 4 hrs followed by light irradiation of 5 to 10 J/cm2 measured immediately in presence of N-acetylcysteine by CM-H2DCFA probe based analysis; format: functional, cell-based; outline: as §5
ARN-8 cell [15] = assay: Downregulation of p53 level in human ARN-8 cells-derived from human A375 cells at higher concentration pretreated for 4 hrs followed by light irradiation of 10 J/cm2 at 414 nm measured after 20 hrs by fluorescence based assay; format: functional; settings: time 24.0 hrs
G-361 [16] = assay: Induction of ROS production in human G361 cells pretreated for 4 hrs followed by light irradiation of 5 to 10 J/cm2 measured immediately by CM-H2DCFA probe based analysis; format: functional, cell-based; settings: dose <= 4.0 µM; outline: as §5
G-361 [17] = assay: Induction of cell cycle arrest in human G361 cells assessed as increase in cell population at sub-G1 phase at 0.5 to 1 uM pretreated for 4 hrs followed by light irradiation of upto 10 J/cm2 at 414 nm measured after 20 hrs by flow cytometry; format: functional, cell-based; settings: dose 0.5-1 µM, time 24.0 hrs
Outline: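 Compound exposure 4 h (0.5 or 1 µM), then irradiation at increasing blue-light doses, then 20 h further incubation. Cells stained with propidium iodide; DNA content measured by flow cytometry with a 488 nm laser. Cell-cycle and subG1 distributions analysed.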

[18] = Cytotoxicity against human BJ cells under dark condition measured after 72 hrs by MTT assay; format: toxicity, cell-based; outline: as §1
G-361 [19] = assay: Induction of apoptosis in human G361 cells assessed as increase in cleaved PARP-1 level upto 4 uM pretreated for 4 hrs followed by light irradiation of 10 J/cm2 at 414 nm measured after 20 hrs by Western blot analysis; format: functional, cell-based; settings: time 24.0 hrs; outline: as §2
ARN-8 cell [20] = assay: Induction of ROS production in human ARN-8 cells-derived from human A375 cells pretreated for 4 hrs followed by light irradiation of 5 to 10 J/cm2 measured immediately by CM-H2DCFA probe based analysis; format: functional; settings: dose <= 4.0 µM; outline: as §5
[21] = Cytotoxicity against human ARN-8 cells-derived from human A375 cells under dark condition measured after 24 hrs by MTT assay; format: functional, cell-based; settings: ARN-8 cell; outline: as §1
ARN-8 cell [22] = assay: Induction of oxidative stress in human ARN-8 cells-derived from human A375 cells assessed as increase in HO-1 level upto 4 uM under dark condition by immunoblot analysis; format: functional, cell-based

SMILES: COc1ccc(/C=C/C2=Nc3ccc4ccccc4c3C2(C)C)cc1[N+](=O)[O-]
- Ratio EC50 [1]: >=15
- EC50 (G-361 [2]): 9 µM
- Activity (ARN-8 cell [3]): Active
- Activity (G-361 [4]): Active
- Activity (ARN-8 cell [5]): inactive
- Activity (ARN-8 cell [6]): Active
- Activity (G-361 [7]): inactive
- EC50 [8]: 0.2 µM
- Activity (G-361 [9]): Active
- Activity (ARN-8 cell [10]): Active
- Activity (G-361 [11]): Active
- Activity (G-361 [12]): Active
- EC50 (G-361 [13]): 5.6 µM
- Activity (G-361 [14]): inactive
- Activity (ARN-8 cell [15]): Active
- Activity (G-361 [16]): Dose-Dependent Effect
- Activity (G-361 [17]): Active
- EC50 at 72 h [18]: 8.3 µM
- Activity (G-361 [19]): Active
- Activity (ARN-8 cell [20]): Dose-Dependent Effect
- EC50 [21]: 9.2 µM
- Activity (ARN-8 cell [22]): Active
